Results as given in ChEMBL document CHEMBL3351467, “Ligand-free Pd-catalyzed C-N cross-coupling/cyclization strategy: an unprecedented access to 1-thienyl pyrroloquinoxalines for the new approach towards apoptosis” (Eur J Med Chem, 2014).
Activity calls are given as the source filed them. The calls are words filed in the database; no cut-off is given here.

How the values were obtained:
[1] = molecular target: 3',5'-cyclic-AMP phosphodiesterase 4B (Homo sapiens) (UniProt Q07343); assay: Inhibition of recombinant His-tagged PDE4B1 (unknown origin) expressed in Sf9 cells at 30 uM pre-incubated for 15 mins before cAMP substrate addition by luminescence assay
3',5'-cyclic-AMP phosphodiesterase 4B (Homo sapiens), sequence (Q07343 whole entry): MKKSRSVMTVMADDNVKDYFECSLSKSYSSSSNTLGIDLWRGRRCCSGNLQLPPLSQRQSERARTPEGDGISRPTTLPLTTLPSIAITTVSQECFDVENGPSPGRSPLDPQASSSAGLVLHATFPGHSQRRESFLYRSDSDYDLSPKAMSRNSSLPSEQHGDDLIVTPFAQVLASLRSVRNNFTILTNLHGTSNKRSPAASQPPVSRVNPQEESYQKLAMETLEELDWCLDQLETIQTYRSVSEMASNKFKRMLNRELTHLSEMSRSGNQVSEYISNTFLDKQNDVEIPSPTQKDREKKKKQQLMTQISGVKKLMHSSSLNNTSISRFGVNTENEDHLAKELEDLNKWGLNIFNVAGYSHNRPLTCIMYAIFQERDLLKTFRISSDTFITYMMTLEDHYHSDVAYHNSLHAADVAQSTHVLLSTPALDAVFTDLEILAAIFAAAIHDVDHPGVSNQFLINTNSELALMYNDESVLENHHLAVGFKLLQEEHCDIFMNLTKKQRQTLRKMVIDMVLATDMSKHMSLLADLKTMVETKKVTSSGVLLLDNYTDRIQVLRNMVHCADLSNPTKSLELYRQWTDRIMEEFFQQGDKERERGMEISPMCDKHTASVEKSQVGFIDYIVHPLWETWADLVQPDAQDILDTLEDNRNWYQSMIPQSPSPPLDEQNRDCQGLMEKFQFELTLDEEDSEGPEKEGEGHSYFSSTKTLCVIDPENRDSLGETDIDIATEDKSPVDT
Outline: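 PDE4B1 purified in house (10 ng) pre-incubated 15 min with compound or DMSO vehicle. cAMP substrate ([…]) added for 1 h, then reaction stopped and detection reagent applied 10 min in the dark. Luminescence (RLU) read. % inhibition = (RLU vehicle − RLU inhibitor)/RLU vehicle × 100.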

Danio rerio [2] = species: Danio rerio; assay: Toxicity in Zebrafish embryo at 1 to 30 uM; type: organism-based; conditions: in vivo
Outline: (§1)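 Embryos at 1 dpf dechorionated with 0.5 mg/ml pronase E and washed in E3. Exposed 6 per well to compound serially diluted in E3 with a final 0.1% DMSO, at 28.5 °C until 5 dpf. Embryos then washed, anaesthetised with 0.008% tricaine and scored blind for body shape, somites, notochord, tail, intestine, fins, brain, jaws, heart, liver and swim bladder. Phenobarbital (3 mM) served as positive control.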

Danio rerio [3] = species: Danio rerio; assay: Toxicity in Zebrafish embryo assessed as induction of changes in lower jaw region at 1 uM; type: organism-based; conditions: in vivo; outline: as §1
Danio rerio [4] = species: Danio rerio; assay: Teratogenicity in Zebrafish embryo at 1 to 30 uM incubated at 28.5 degC until 5 days post fertilization; type: ADME, organism-based; conditions: in vivo, 120 h; outline: as §1
Danio rerio [5] = species: Danio rerio; assay: Induction of apoptosis in Zebrafish embryo at 1 uM incubated for 24 to 48 hrs by acridine orange based fluorescence microscopy; type: functional, organism-based
Outline: (§2)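 Embryos dechorionated by hand at 24 hpf, 6 per well in two sets, in 0.1% DMSO. Compound added from serially diluted working stocks, kept at 28 °C for 24 h and 48 h. Washed three times in E3, stained 30 min with acridine orange ([…]) in E3, rinsed twice, then examined for apoptosis.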

Danio rerio [6] = species: Danio rerio; assay: Toxicity in Zebrafish embryo assessed as induction of changes in brain region at 1 uM; type: organism-based; conditions: in vivo; outline: as §1
Danio rerio [7] = species: Danio rerio; assay: Toxicity in Zebrafish embryo assessed as induction of changes in swim bladder region at 1 uM; type: organism-based; conditions: in vivo; outline: as §1
Danio rerio [8] = species: Danio rerio; assay: Induction of apoptosis in Zebrafish embryo incubated for 24 to 48 hrs by acridine orange based fluorescence microscopy; type: functional, organism-based; outline: as §2
Danio rerio [9] = species: Danio rerio; assay: Induction of apoptosis in Zebrafish embryo at 3 to 30 uM incubated for 24 to 48 hrs by acridine orange based fluorescence microscopy; type: functional, organism-based; outline: as §2
[10] = Therapeutic index, ratio of NOAEL in Zebrafish embryos to apoptotic EC50 in Zebrafish embryos; type: organism-based, Danio rerio; conditions: read-out: TI
Danio rerio [11] = species: Danio rerio; assay: Hepatotoxicity in Zebrafish embryo at 28 degC until 7 days post fertilization; type: organism-based; conditions: in vivo, 168 h
Outline: (§3)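 Larvae at 4 dpf exposed in 24-well plates, 6 per well in 0.1% DMSO, to final 1, 3, 10 and 30 concentrations, incubated at 28 °C until 7 dpf. Washed in E3 and anaesthetised with tricaine. Images scored for liver size, liver degeneration and yolk sac retention as percentages. Amiodarone served as positive control.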

Danio rerio [12] = species: Danio rerio; assay: Toxicity in Zebrafish embryo assessed as induction of changes in fins region at 1 uM; type: organism-based; conditions: in vivo; outline: as §1
Danio rerio [13] = species: Danio rerio; assay: Toxicity in Zebrafish embryo assessed as induction of changes in somites at 1 uM; type: organism-based; conditions: in vivo; outline: as §1
Danio rerio [14] = species: Danio rerio; assay: Toxicity in Zebrafish embryo assessed as induction of changes in body shape at 1 uM; type: organism-based; conditions: in vivo; outline: as §1
Danio rerio [15] = species: Danio rerio; assay: Toxicity in Zebrafish embryo assessed as induction of changes in intestine region at 1 uM; type: organism-based; conditions: in vivo; outline: as §1
Danio rerio [16] = species: Danio rerio; assay: Toxicity in Zebrafish embryo assessed as induction of changes in heart region at 1 uM; type: organism-based; conditions: in vivo; outline: as §1
Danio rerio [17] = species: Danio rerio; assay: Toxicity in Zebrafish embryo assessed as induction of changes in upper jaw region at 1 uM; type: organism-based; conditions: in vivo; outline: as §1
Danio rerio [18] = species: Danio rerio; assay: Teratogenicity in Zebrafish embryo incubated at 28.5 degC until 5 days post fertilization; type: ADME, organism-based; conditions: in vivo, 120 h; outline: as §1
Danio rerio [19] = species: Danio rerio; assay: Hepatotoxicity in Zebrafish embryo at 30 uM incubated at 28 degC until 7 days post fertilization; type: organism-based; conditions: in vivo, 168 h; outline: as §3
Danio rerio [20] = species: Danio rerio; assay: Hepatotoxicity in Zebrafish embryo at 1 to 10 uM incubated at 28 degC until 7 days post fertilization; type: organism-based; conditions: in vivo, 168 h; outline: as §3
Danio rerio [21] = species: Danio rerio; assay: Toxicity in Zebrafish embryo assessed as induction of changes in tail region at 1 uM; type: organism-based; conditions: in vivo; outline: as §1
Danio rerio [22] = species: Danio rerio; assay: Toxicity in Zebrafish embryo assessed as induction of changes in liver region at 1 uM; type: organism-based; conditions: in vivo; outline: as §1
Danio rerio [23] = species: Danio rerio; assay: Toxicity in Zebrafish embryo assessed as induction of changes in notochords at 1 uM; type: organism-based, Notochord; conditions: in vivo; outline: as §1
Danio rerio [24] = species: Danio rerio; assay: Induction of cell death in Zebrafish embryo at 10 to 30 uM incubated for 24 to 48 hrs by acridine orange based fluorescence microscopy; type: functional, organism-based; outline: as §2
Danio rerio [25] = species: Danio rerio; assay: Teratogenicity in Zebrafish embryo assessed as live embryo level at 1 uM incubated at 28.5 degC until 5 days post fertilization; type: ADME, organism-based; conditions: in vivo, 120 h; outline: as §1
Danio rerio [26] = species: Danio rerio; assay: Hepatotoxicity in Zebrafish embryo at 1 uM incubated at 28 degC until 7 days post fertilization; type: organism-based; conditions: in vivo, 168 h; outline: as §3
Danio rerio [27] = species: Danio rerio; assay: Hepatotoxicity in Zebrafish embryo at 3 uM incubated at 28 degC until 7 days post fertilization; type: organism-based; conditions: in vivo, 168 h; outline: as §3
Danio rerio [28] = species: Danio rerio; assay: Teratogenicity in Zebrafish embryo assessed as induction of morphological deformities at 3 uM incubated at 28.5 degC until 5 days post fertilization; type: organism-based; conditions: in vivo, 120 h; outline: as §1
[29] = Teratogenicity in Zebrafish embryo assessed as live embryo level at 3 uM incubated at 28.5 degC until 5 days post fertilization; type: ADME, organism-based, Danio rerio; conditions: zebrafish embryos, read-out: Activity
Outline: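 Zebrafish embryos collected at 1 dpf, staged, dechorionated with 0.5 mg/ml pronase E and washed in E3 medium. Compound serially diluted in E3 with 0.1% DMSO final. Six embryos per well, exposed at 28.5 °C until 5 dpf, then washed, anaesthetised with 0.008% tricaine and scored for morphology (body shape, somites, notochord, tail, intestine, fins, brain, jaws, heart, liver, swim bladder). Blinded; phenobarbital 3 mM positive control.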

Danio rerio [30] = species: Danio rerio; assay: Induction of apoptosis in Zebrafish embryo up to 3 uM incubated for 24 to 48 hrs by acridine orange based fluorescence microscopy; type: functional, organism-based; outline: as §2
Danio rerio [31] = species: Danio rerio; assay: Teratogenicity in Zebrafish embryo assessed as induction of morphological deformities at lower jaw at 1 uM incubated at 28.5 degC until 5 days post fertilization; type: organism-based; conditions: in vivo, 120 h; outline: as §1
Danio rerio [32] = species: Danio rerio; assay: Teratogenicity in Zebrafish embryo at 10 to 30 uM incubated at 28.5 degC until 5 days post fertilization; type: ADME, organism-based; conditions: in vivo, 120 h; outline: as §1
Danio rerio [33] = species: Danio rerio; assay: Teratogenicity in Zebrafish embryo assessed as induction of morphological deformities at swim bladder at 1 uM incubated at 28.5 degC until 5 days post fertilization; type: toxicity, organism-based; conditions: in vivo, 120 h; outline: as §1
Danio rerio [34] = species: Danio rerio; assay: Hepatotoxicity in Zebrafish embryo assessed as induction of embryo mortality at 10 to 30 uM incubated at 28 degC until 7 days post fertilization; type: organism-based; conditions: in vivo, 168 h
Outline: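 Zebrafish embryos at 4 dpf, six per well in 0.1% DMSO, exposed to final compound concentrations of 1, 3, 10 and 30 at 28 °C until 7 dpf. Embryos then washed in E3 medium, anaesthetised with tricaine and imaged; liver size, liver degeneration and yolk sac retention quantified as percentages. Amiodarone served as positive control; evaluation blinded.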

| SMILES | inhibition [1] [%] | MTC (Danio rerio [2]) [µM] | NOAEL (Danio rerio [2]) [µM] | Activity (Danio rerio [3]) | Activity (Danio rerio [6]) | Activity (Danio rerio [7]) | EC50 (Danio rerio [8]) [nM] | selectivity ratio [10] | Activity (Danio rerio [12]) | Activity (Danio rerio [13]) | Activity (Danio rerio [14]) | Activity (Danio rerio [15]) | Activity (Danio rerio [16]) | Activity (Danio rerio [17]) | NOAEL (Danio rerio [18]) [µM] | Activity (Danio rerio [21]) | Activity (Danio rerio [22]) | Activity (Danio rerio [23]) | further results |
| --- | --- | --- | --- | --- | --- | --- | --- | --- | --- | --- | --- | --- | --- | --- | --- | --- | --- | --- | --- |
| CCOC(=O)c1c(-c2ccccc2)csc1-n1c(-c2ccc(C)cc2)cc2nc3ccccc3nc21 | 78 | 1 | 3 | Toxic | Non-toxic | Non-toxic | 1830 | 1.64 | Non-toxic | Non-toxic | Non-toxic | Non-toxic | Non-toxic | Non-toxic | 3 | Non-toxic | Non-toxic | Non-toxic | Activity (Danio rerio [4]): Non-toxic; Activity (Danio rerio [5]): inactive; Activity (Danio rerio [9]): Active; NOAEL (Danio rerio [11]): 10 µM; Activity (Danio rerio [19]): Toxic; Activity (Danio rerio [20]): Non-toxic |
| CCOC(=O)c1c(-n2c(-c3ccccc3)cc3nccnc32)sc2c1CCC2 | 62 | 1 | < 1 | Toxic | Non-toxic | Toxic | 1730 | 0.577 | Non-toxic | Toxic | Non-toxic | Non-toxic | Non-toxic | Non-toxic | 1 | Non-toxic | Toxic | Non-toxic | Activity (Danio rerio [24]): Active; LD (Danio rerio [2]): 10 µM; Activity (Danio rerio [25]): Non-toxic; Activity (Danio rerio [26]): Non-toxic; Activity (Danio rerio [27]): Toxic; Activity (Danio rerio [28]): Toxic; survival at 120 h, 3 µM [29]: 50%; Activity (Danio rerio [30]): Active; Activity (Danio rerio [31]): Toxic; Activity (Danio rerio [32]): Toxic; Activity (Danio rerio [33]): Toxic; Activity (Danio rerio [34]): Toxic |
